# Data reported in ChEMBL document CHEMBL1138555, “N-acylated and N,N'-diacylated imidazolidine-2-thione derivatives and N,N'-diacylated tetrahydropyrimidine-2(1H)-thione analogues: synthesis and antiproliferative activity” (Eur J Med Chem, 2009).
# Columns and labels:
# MOLT-4 = assay: Growth inhibition of human MOLT4 cells after 48 hrs by sulforhodamine B assay; format: functional; conditions: MOLT-4, 48 h
# Method in brief: (§1)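 NCI screen panel. Five 10-fold concentrations from 10^-4 to 10^-8 M. Exposure for the last 48 h of a 72 h incubation. Growth estimated by sulforhodamine B protein assay. GI50 is the concentration giving 50% growth inhibition. Where that level was not reached or was exceeded, the value is given as above or below the highest or lowest concentration tested.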
# M14 = assay: Growth inhibition of human M14 cells after 48 hrs by sulforhodamine B assay; format: functional; conditions: M14, 48 h; method in brief: as §1
# T47D = assay: Growth inhibition of human T47D cells after 48 hrs by sulforhodamine B assay; format: functional
# Method in brief: (§2)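 NCI in vitro panel screen. Compounds tested at five 10-fold dilutions, 10^-4 to 10^-8 M. Cells in 96-well plates were exposed for the last 48 h of a 72 h incubation. Viability/growth was read by sulforhodamine B protein assay. GI50 is the concentration giving 50% growth inhibition. Values beyond the tested range are reported as greater or less than the maximum or minimum concentration.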
# OVCAR-4 = assay: Growth inhibition of human OVCAR4 cells after 48 hrs by sulforhodamine B assay; format: functional; conditions: OVCAR-4, 48 h; method in brief: as §1
# SK-MEL-28 = assay: Growth inhibition of human SK-MEL-28 cells after 48 hrs by sulforhodamine B assay; format: functional; conditions: SK-MEL-28, 48 h; method in brief: as §1
# BT-549 = assay: Growth inhibition of human BT549 cells after 48 hrs by sulforhodamine B assay; format: functional; conditions: BT-549, 48 h; method in brief: as §1
# HL-60(TB) = assay: Growth inhibition of human HL-60(TB) cells after 48 hrs by sulforhodamine B assay; format: functional; conditions: HL-60, 48 h
# Method in brief: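 NCI 60-cell-line screen protocol: cells exposed to compound at five 10-fold dilutions from 10^-4 to 10^-8 M for the last 48 h of a 72 h incubation. Sulforhodamine B protein assay estimated viability/growth. GI50 (50% growth inhibition) derived; where not reached or exceeded, reported as greater or less than the highest or lowest concentration tested.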
# NCI-H522 = assay: Growth inhibition of human NCI-H522 cells after 48 hrs by sulforhodamine B assay; format: functional; conditions: NCI-H522, 48 h; method in brief: as §1
# HT-29 = assay: Growth inhibition of human HT-29 cells after 48 hrs by sulforhodamine B assay; format: functional; conditions: HT-29, 48 h; method in brief: as §1
# UO-31 = assay: Growth inhibition of human UO31 cells after 48 hrs by sulforhodamine B assay; format: functional; conditions: UO-31, 48 h; method in brief: as §2
# UACC-62 = assay: Growth inhibition of human UACC62 cells after 48 hrs by sulforhodamine B assay; format: functional; conditions: UACC-62, 48 h; method in brief: as §2
# K562 = assay: Growth inhibition of human K562 cells after 48 hrs by sulforhodamine B assay; format: functional; conditions: K562, 48 h; method in brief: as §1
# NCI-H460 = assay: Growth inhibition of human NCI-H460 cells after 48 hrs by sulforhodamine B assay; format: functional; conditions: NCI-H460, 48 h; method in brief: as §1
# MT4 = assay: Antiproliferative activity against human MT4 cells assessed as reduction of growth by MTT assay; format: functional, cell-based
# Method in brief: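 MT-4 lymphoblastoid T cells (ATCC) in RPMI 1640 with 10% FCS, penicillin/streptomycin, checked for mycoplasma. 1 × 10⁴ mock-infected cells per well with serial dilutions from a 100 mM DMSO stock. Incubated 4 days at 37 °C, viable cells counted by MTT. IC50 versus untreated controls by linear regression. Mean of three separate experiments.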
# HOP-92 = assay: Growth inhibition of human HOP92 cells after 48 hrs by sulforhodamine B assay; format: functional; conditions: HOP-92, 48 h; method in brief: as §1
# U-251 = assay: Growth inhibition of human U251 cells after 48 hrs by sulforhodamine B assay; format: functional; conditions: U-251, 48 h; method in brief: as §2
# SK-MEL-5 = assay: Growth inhibition of human SK-MEL-5 cells after 48 hrs by sulforhodamine B assay; format: functional; conditions: SK-MEL-5, 48 h; method in brief: as §1
# SK-OV-3 = assay: Growth inhibition of human SKOV3 cells after 48 hrs by sulforhodamine B assay; format: functional; conditions: SK-OV-3, 48 h; method in brief: as §1
# SN12C = assay: Growth inhibition of human SN12C cells after 48 hrs by sulforhodamine B assay; format: functional; method in brief: as §2
# EKVX = assay: Growth inhibition of human EKVX cells after 48 hrs by sulforhodamine B assay; format: functional; method in brief: as §1
# NCI-H322M = assay: Growth inhibition of human NCI-H322M cells after 48 hrs by sulforhodamine B assay; format: functional; method in brief: as §1
# MDA-MB-435 = assay: Growth inhibition of human MDA-MB-435 cells after 48 hrs by sulforhodamine B assay; format: functional; conditions: MDA-MB-435, 48 h; method in brief: as §1
# CAKI-1 = assay: Growth inhibition of human Caki1 cells after 48 hrs by sulforhodamine B assay; format: functional; conditions: CAKI-1, 48 h; method in brief: as §1
# A549 = assay: Growth inhibition of human A549 cells after 48 hrs by sulforhodamine B assay; format: functional; conditions: A549, 48 h; method in brief: as §1
# SW-620 = assay: Growth inhibition of human SW620 cells after 48 hrs by sulforhodamine B assay; format: functional; conditions: SW-620, 48 h; method in brief: as §2
# 786-0 = assay: Growth inhibition of human 786-0 cells after 48 hrs by sulforhodamine B assay; format: functional; conditions: 786-0, 48 h; method in brief: as §1
# OVCAR-3 = assay: Growth inhibition of human OVCAR-3 cells after 48 hrs by sulforhodamine B assay; format: functional; conditions: OVCAR-3, 48 h; method in brief: as §1
# SF-295 = assay: Growth inhibition of human SF295 cells after 48 hrs by sulforhodamine B assay; format: functional; conditions: SF-295, 48 h; method in brief: as §1
# PC-3 = assay: Growth inhibition of human PC3 cells after 48 hrs by sulforhodamine B assay; format: functional; conditions: PC-3, 48 h; method in brief: as §1
# MDA-MB-231 = assay: Growth inhibition of human MDA-MB-231 cells after 48 hrs by sulforhodamine B assay; format: functional; conditions: MDA-MB-231, 48 h; method in brief: as §1
# SK-MEL-2 = assay: Growth inhibition of human SK-MEL-2 cells after 48 hrs by sulforhodamine B assay; format: functional; conditions: SK-MEL-2, 48 h; method in brief: as §1
# HCT-116 = assay: Growth inhibition of human HCT116 cells after 48 hrs by sulforhodamine B assay; format: functional; conditions: HCT-116, 48 h; method in brief: as §1
# HCT-15 = assay: Growth inhibition of human HCT15 cells after 48 hrs by sulforhodamine B assay; format: functional; conditions: HCT-15, 48 h; method in brief: as §1
# RXF 393 = assay: Growth inhibition of human RXF393 cells after 48 hrs by sulforhodamine B assay; format: functional; conditions: RXF 393, 48 h; method in brief: as §1
# SR = assay: Growth inhibition of human SR cells after 48 hrs by sulforhodamine B assay; format: functional; method in brief: as §2
# DU-145 = assay: Growth inhibition of human DU145 cells after 48 hrs by sulforhodamine B assay; format: functional; conditions: DU-145, 48 h; method in brief: as §1
# IGROV-1 = assay: Growth inhibition of human IGROV1 cells after 48 hrs by sulforhodamine B assay; format: functional; conditions: IGROV-1, 48 h; method in brief: as §1
# KM12 = assay: Growth inhibition of human KM12 cells after 48 hrs by sulforhodamine B assay; format: functional; conditions: KM12, 48 h; method in brief: as §1
# Malme-3M = assay: Growth inhibition of human MALME-3M cells after 48 hrs by sulforhodamine B assay; format: functional; method in brief: as §1
# OVCAR-8 = assay: Growth inhibition of human OVCAR8 cells after 48 hrs by sulforhodamine B assay; format: functional; conditions: OVCAR-8, 48 h; method in brief: as §1
# [1] = Growth inhibition of human […] cells after 48 hrs by sulforhodamine B assay; format: functional; method in brief: as §1
# ACHN = assay: Growth inhibition of human ACHN cells after 48 hrs by sulforhodamine B assay; format: functional; method in brief: as §1
# NCI-H23 = assay: Growth inhibition of human NCI-H23 cells after 48 hrs by sulforhodamine B assay; format: functional; conditions: NCI-H23, 48 h; method in brief: as §1
# MCF7 = assay: Growth inhibition of human MCF7 cells after 48 hrs by sulforhodamine B assay; format: functional; conditions: MCF7, 48 h; method in brief: as §1
# SF-268 = assay: Growth inhibition of human SF268 cells after 48 hrs by sulforhodamine B assay; format: functional; conditions: SF-268, 48 h; method in brief: as §1
# TK-10 = assay: Growth inhibition of human TK10 cells after 48 hrs by sulforhodamine B assay; format: functional; conditions: TK-10, 48 h; method in brief: as §2
# UACC-257 = assay: Growth inhibition of human UACC257 cells after 48 hrs by sulforhodamine B assay; format: functional; conditions: UACC-257, 48 h; method in brief: as §2
compound,measurement,setting,value
N#CC(C#N)=CN1CCN(C(=O)c2ccccc2)C1=S,GI50,MOLT-4,39.2 µM
same,GI50,M14,37.3 µM
same,GI50,T47D,89.2 µM
same,GI50,OVCAR-4,59.3 µM
same,GI50,SK-MEL-28,45.5 µM
same,GI50,BT-549,22.8 µM
same,GI50,HL-60(TB),33.5 µM
same,GI50,NCI-H522,15.9 µM
same,GI50,HT-29,42 µM
same,GI50,UO-31,20.4 µM
same,GI50,UACC-62,50.4 µM
same,GI50,K562,79.5 µM
same,GI50,NCI-H460,20 µM
same,IC50,MT4,11 µM
same,GI50,HOP-92,56.8 µM
same,GI50,U-251,38.2 µM
same,GI50,SK-MEL-5,23.3 µM
same,GI50,SK-OV-3,66.7 µM
same,GI50,SN12C,24.6 µM
same,GI50,EKVX,3.5 µM
same,GI50,NCI-H322M,33.4 µM
same,GI50,MDA-MB-435,38.8 µM
same,GI50,CAKI-1,28.7 µM
same,GI50,A549,37.1 µM
same,GI50,SW-620,33.7 µM
same,GI50,786-0,38.9 µM
same,GI50,OVCAR-3,36.4 µM
same,GI50,SF-295,46.2 µM
same,GI50,PC-3,60 µM
same,GI50,MDA-MB-231,36.1 µM
same,GI50,SK-MEL-2,18.4 µM
same,GI50,HCT-116,34 µM
same,GI50,HCT-15,36.4 µM
same,GI50,RXF 393,22.7 µM
same,GI50,SR,18.8 µM
same,GI50,DU-145,24.4 µM
same,GI50,IGROV-1,28.2 µM
same,GI50,KM12,32.3 µM
same,GI50,Malme-3M,10.2 µM
same,GI50,OVCAR-8,77 µM
same,GI50,[1],35.3 µM
same,GI50,ACHN,18.8 µM
same,GI50,NCI-H23,26.1 µM
same,GI50,MCF7,16.7 µM
same,GI50,SF-268,21.3 µM
same,GI50,TK-10,23.3 µM
same,GI50,UACC-257,25.3 µM
